Reference: ChEMBL document CHEMBL4689842, “EUbOPEN Chemogenomics Library wave 1” (2021)

Tested on: HEK-293T
Assay: Multiplex assay against HEK293T;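 as to Population Tubulin-Different-Phenotype (%): share of the cells with healthy nuclei that show this phenotype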
Assay type: toxicity, cell-based
Details: human
Procedure, shortened: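 Per cents of healthy-nucleus cells form the tubulin, mitochondrial-mass and membrane-permeability phenotype values. Live cells were stained at seeding with Hoechst33342, BioTracker Green Microtubule Cytoskeleton Dye, MitoTracker Red and Annexin V Alexa Fluor 680. After compound addition they were imaged on a CQ1 microscope at 37°C and 5% CO2, and CellPathfinder machine-learning gating split them into Hoechst high-intensity objects or normal cells, normal cells into healthy, pyknosed or fragmented nuclei, and pyknosed cells into mitotic or apoptotic.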

[1] = 12 h, 1 µM, compound concentration 1 uM, replicate 1
[2] = 12 h, 1 µM, compound concentration 1 uM, replicate 2
[3] = 12 h, 10 µM, compound concentration 10 uM, replicate 1
[4] = 12 h, 10 µM, compound concentration 10 uM, replicate 2
[5] = 24 h, 1 µM, compound concentration 1 uM, replicate 1
[6] = 24 h, 1 µM, compound concentration 1 uM, replicate 2
[7] = 24 h, 10 µM, compound concentration 10 uM, replicate 1
[8] = 24 h, 10 µM, compound concentration 10 uM, replicate 2
[9] = 48 h, 1 µM, compound concentration 1 uM, replicate 1
[10] = 48 h, 1 µM, compound concentration 1 uM, replicate 2
[11] = 48 h, 10 µM, compound concentration 10 uM, replicate 1
[12] = 48 h, 10 µM, compound concentration 10 uM, replicate 2

`N#Cc1cccc(C(=O)Nc2cc(-c3ccccc3)nn2-c2ccccc2)c1` was tested, and the “Population Apoptotic (%)” value [1] was 48%, the “Population Healthy Nuclei (%)” value [1] was 41% and the “Population Hoechst High Intensity Objects (%)” value [1] was 13%. The “Population Membrane Permeable-Phenotype (%)” value [1] was 2%, the “Population Mitochondria Different-Phenotype (%)” value [1] was 85% and the “Population Mitotic Cells (%)” value [1] was 51%. The “Population Normal (%)” value [1] was 86%, the “Population Pyknosed Nuclei (%)” value [1] was 49% and the “Population Tubulin-Different-Phenotype (%)” value [1] was 64%. The “Total Cell Count” value [1] was 315, the “Population Apoptotic (%)” value [2] was 16% and the “Population Fragmented Nuclei (%)” value [2] was 8%. The “Population Healthy Nuclei (%)” value [2] was 42%, the “Population Hoechst High Intensity Objects (%)” value [2] was 6% and the “Population Membrane Permeable-Phenotype (%)” value [2] was 18%. The “Population Mitochondria Different-Phenotype (%)” value [2] was 23%, the “Population Mitotic Cells (%)” value [2] was 83% and the “Population Normal (%)” value [2] was 93%. For the same molecule, the “Population Pyknosed Nuclei (%)” value [2] was 48%, the “Population Tubulin-Different-Phenotype (%)” value [2] was 45% and the “Total Cell Count” value [2] was 182. For the same molecule, the “Population Apoptotic (%)” value [3] was 73%, the “Population Fragmented Nuclei (%)” value [3] was 8% and the “Population Healthy Nuclei (%)” value [3] was 33%. For the same molecule, the “Population Hoechst High Intensity Objects (%)” value [3] was 14%, the “Population Membrane Permeable-Phenotype (%)” value [3] was 5% and the “Population Mitochondria Different-Phenotype (%)” value [3] was 97%. For the same molecule, the “Population Mitotic Cells (%)” value [3] was 26%, the “Population Normal (%)” value [3] was 86% and the “Population Pyknosed Nuclei (%)” value [3] was 57%. The “Total Cell Count” value [3] was 300, the “Population Apoptotic (%)” value [4] was 45% and the “Population Fragmented Nuclei (%)” value [4] was 5%. For the same molecule, the “Population Healthy Nuclei (%)” value [4] was 25%, the “Population Hoechst High Intensity Objects (%)” value [4] was 5% and the “Population Membrane Permeable-Phenotype (%)” value [4] was 14%. The “Population Mitochondria Different-Phenotype (%)” value [4] was 73%, the “Population Mitotic Cells (%)” value [4] was 54% and the “Population Normal (%)” value [4] was 94%. For the same molecule, the “Population Pyknosed Nuclei (%)” value [4] was 68%, the “Population Tubulin-Different-Phenotype (%)” value [4] was 100% and the “Total Cell Count” value [4] was 174. For the same molecule, the “Population Apoptotic (%)” value [5] was 45%, the “Population Fragmented Nuclei (%)” value [5] was 9% and the “Population Healthy Nuclei (%)” value [5] was 37%. The “Population Hoechst High Intensity Objects (%)” value [5] was 12%, the “Population Membrane Permeable-Phenotype (%)” value [5] was 4% and the “Population Mitochondria Different-Phenotype (%)” value [5] was 61%. The “Population Mitotic Cells (%)” value [5] was 54%, the “Population Normal (%)” value [5] was 87% and the “Population Pyknosed Nuclei (%)” value [5] was 53%. The “Population Tubulin-Different-Phenotype (%)” value [5] was 51%, the “Total Cell Count” value [5] was 328 and the “Population Apoptotic (%)” value [6] was 12%. The “Population Fragmented Nuclei (%)” value [6] was 6%, the “Population Healthy Nuclei (%)” value [6] was 53% and the “Population Hoechst High Intensity Objects (%)” value [6] was 4%. The “Population Membrane Permeable-Phenotype (%)” value [6] was 14%, the “Population Mitochondria Different-Phenotype (%)” value [6] was 21% and the “Population Mitotic Cells (%)” value [6] was 88%. The “Population Normal (%)” value [6] was 95%, the “Population Pyknosed Nuclei (%)” value [6] was 39% and the “Population Tubulin-Different-Phenotype (%)” value [6] was 45%. For the same molecule, the “Total Cell Count” value [6] was 200, the “Population Apoptotic (%)” value [7] was 65% and the “Population Fragmented Nuclei (%)” value [7] was 7%. For the same molecule, the “Population Healthy Nuclei (%)” value [7] was 27%, the “Population Hoechst High Intensity Objects (%)” value [7] was 15% and the “Population Membrane Permeable-Phenotype (%)” value [7] was 4%. For the same molecule, the “Population Mitochondria Different-Phenotype (%)” value [7] was 97%, the “Population Mitotic Cells (%)” value [7] was 34% and the “Population Normal (%)” value [7] was 84%. The “Population Pyknosed Nuclei (%)” value [7] was 65%, the “Population Tubulin-Different-Phenotype (%)” value [7] was 95% and the “Total Cell Count” value [7] was 309. For the same molecule, the “Population Apoptotic (%)” value [8] was 67%, the “Population Fragmented Nuclei (%)” value [8] was 5% and the “Population Healthy Nuclei (%)” value [8] was 31%. For the same molecule, the “Population Hoechst High Intensity Objects (%)” value [8] was 4%, the “Population Membrane Permeable-Phenotype (%)” value [8] was 8% and the “Population Mitochondria Different-Phenotype (%)” value [8] was 84%. For the same molecule, the “Population Mitotic Cells (%)” value [8] was 33%, the “Population Normal (%)” value [8] was 95% and the “Population Pyknosed Nuclei (%)” value [8] was 62%. The “Population Tubulin-Different-Phenotype (%)” value [8] was 100%, the “Total Cell Count” value [8] was 167 and the “Population Apoptotic (%)” value [9] was 46%. For the same molecule, the “Population Fragmented Nuclei (%)” value [9] was 11%, the “Population Healthy Nuclei (%)” value [9] was 49% and the “Population Hoechst High Intensity Objects (%)” value [9] was 15%. For the same molecule, the “Population Membrane Permeable-Phenotype (%)” value [9] was 4%, the “Population Mitochondria Different-Phenotype (%)” value [9] was 29% and the “Population Mitotic Cells (%)” value [9] was 53%. For the same molecule, the “Population Normal (%)” value [9] was 84%, the “Population Pyknosed Nuclei (%)” value [9] was 38% and the “Population Tubulin-Different-Phenotype (%)” value [9] was 44%. For the same molecule, the “Total Cell Count” value [9] was 415, the “Population Apoptotic (%)” value [10] was 19% and the “Population Fragmented Nuclei (%)” value [10] was 6%. For the same molecule, the “Population Healthy Nuclei (%)” value [10] was 77%, the “Population Hoechst High Intensity Objects (%)” value [10] was 4% and the “Population Membrane Permeable-Phenotype (%)” value [10] was 15%. For the same molecule, the “Population Mitochondria Different-Phenotype (%)” value [10] was 4%, the “Population Mitotic Cells (%)” value [10] was 80% and the “Population Normal (%)” value [10] was 95%. The “Population Pyknosed Nuclei (%)” value [10] was 16%, the “Population Tubulin-Different-Phenotype (%)” value [10] was 42% and the “Total Cell Count” value [10] was 356. For the same molecule, the “Population Apoptotic (%)” value [11] was 53%, the “Population Fragmented Nuclei (%)” value [11] was 14% and the “Population Healthy Nuclei (%)” value [11] was 23%. For the same molecule, the “Population Hoechst High Intensity Objects (%)” value [11] was 11%, the “Population Membrane Permeable-Phenotype (%)” value [11] was 5% and the “Population Mitochondria Different-Phenotype (%)” value [11] was 78%. The “Population Mitotic Cells (%)” value [11] was 46%, the “Population Normal (%)” value [11] was 88% and the “Population Pyknosed Nuclei (%)” value [11] was 62%. The “Population Tubulin-Different-Phenotype (%)” value [11] was 100%, the “Total Cell Count” value [11] was 332 and the “Population Apoptotic (%)” value [12] was 63%. The “Population Fragmented Nuclei (%)” value [12] was 6%, the “Population Healthy Nuclei (%)” value [12] was 42% and the “Population Hoechst High Intensity Objects (%)” value [12] was 7%. The “Population Membrane Permeable-Phenotype (%)” value [12] was 17%, the “Population Mitochondria Different-Phenotype (%)” value [12] was 65% and the “Population Mitotic Cells (%)” value [12] was 36%. For the same molecule, the “Population Normal (%)” value [12] was 92%, the “Population Pyknosed Nuclei (%)” value [12] was 50% and the “Population Tubulin-Different-Phenotype (%)” value [12] was 98%. The “Total Cell Count” value [12] was 204.
